Here are results for 62 compounds from ChEMBL document CHEMBL4715758, “Hit-to-Lead Optimization of a Novel Class of Potent, Broad-Spectrum Trypanosomacides” (J Med Chem, 2016).

One data set deals with Trypanosoma cruzi. As to the kind of experiment: Antitrypanosomal activity against Trypanosoma cruzi Tulahuen strain trypomastigotes infected in rat H9c2 cells incubated for 72 hrs by DRAQ5 DNA dye based imaging analysis. Type of data set: functional, organism-based. Conditions: H9c2, 72 h.
Data set [1] deals with Trypanosoma brucei brucei. As to the kind of experiment: Antitrypanosomal activity against Trypanosoma brucei brucei Lister 427 strain blood stream form assessed as parasite growth inhibition at 10 uM incubated for 48 hrs by resazurin dye based fluorescence assay relative to control. Conditions: for inhibition at 10 µM: Lister 427, 48 h. Type of data set: functional. Summed up:
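Alamar Blue (resazurin) growth-inhibition screen against T. b. brucei at 10 μM, the same assay used to find the original hit. Compounds reaching 50% or greater inhibition were then taken into concentration–response testing for IC50.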

Data set [2] is described as follows: Selectivity index, ratio of IC50 for cytotoxicity against rat H9c2 cells assessed as reduction in cell viability to IC50 for antitrypanosomal against Trypanosoma cruzi Tulahuen trypomastigotes infected in rat H9c2 cells. Type of data set: toxicity, cell-based. Conditions: read-out: Ratio IC50.
In data set [3] the test system is Trypanosoma brucei brucei. As to the kind of experiment: Antitrypanosomal activity against Trypanosoma brucei brucei Lister 427 strain blood stream forms incubated for 48 hrs by resazurin dye based fluorescence assay. Conditions: Lister 427, 48 h. Type of data set: functional, organism-based.
Data set [4] can be described thus: Selectivity index, ratio of IC50 for cytotoxicity against human HEK293 cells assessed as reduction in cell viability to IC50 for antitrypanosomal activity against Trypanosoma brucei brucei Lister 427 blood stream form. Conditions: read-out: Ratio IC50. It is filed as toxicity, cell-based.

As a reminder, the IC50 is the concentration that inhibits the measured activity by half. Usually inhibition stands for the relative decrease from the control value, in per cent.

The source made the active and inactive calls. The calls are words filed in the database; no cut-off is given here. Bounds are passed on as bounds.

In the data set with Trypanosoma cruzi, `O=C(NCCc1csc(-c2ccccc2)n1)c1ccc2ccccc2c1` registered an IC50 of 16000 nM. Also, in data set [1], the inhibition at 10 µM is < 50%. Also, the selectivity ratio in data set [2] is > 3.1.
As to `CS(=O)(=O)c1cccc(C(=O)NCCc2csc(-c3ccccc3)n2)c1`, the IC50 was found to be 8500 nM in data set [3] and 40000 nM with Trypanosoma cruzi. Also, the selectivity ratio in data set [4] was 4.9; in data set [2], > 1.2.
In the case of `COc1ccc(C(=O)NCCc2csc(-c3ccccc3)n2)cc1`, in data set [1], the inhibition at 10 µM is < 50%.
Regarding `CC(C)OC(=O)NCCc1csc(-c2ccccc2)n1`, the IC50 came out at 220 nM in data set [3] and 400 nM in the data set with Trypanosoma cruzi. In addition, the selectivity ratio in data set [4] is 385; in data set [2] it was > 125.
In turn, `COc1ccccc1-c1nc(CCNC(=O)N2CCCCC2)cs1` registered a 50% inhibitory concentration (IC50) in data set [3] of 500 nM. In addition, the selectivity ratio in data set [4] turned out to be 168.
As for `O=C(NCCc1csc(-c2ccncc2)n1)c1ccccc1`, the half-inhibitory concentration (IC50) with Trypanosoma cruzi turned out to be 32000 nM.
Consider `CC(C)N(C)C(=O)NCCc1csc(-c2ccccc2)n1`, for which the values for the IC50 (in data set [3]; in the data set with Trypanosoma cruzi) were 390 nM and 1000 nM, respectively. For the same compound, the selectivity ratio is 212 in data set [4] and > 50 in data set [2].
Regarding `O=C(NCCc1csc(-c2ccccc2)n1)C1CCOCC1`, the half-maximal inhibitory concentration (IC50) in data set [3] was 5000 nM. Besides, the selectivity ratio in data set [4] came to 17.
Compound `N#Cc1cccc(C(=O)NCCc2csc(-c3ccccc3)n2)c1` had an IC50 in the data set on Trypanosoma cruzi of 790 nM.
In the case of `CC(C)(C)OC(=O)NCCc1csc(-c2ccccc2)n1`, the inhibition at 10 µM in data set [1] was < 50%.
For the compound `COc1cccc(C(=O)NCCc2csc(-c3ccccc3)n2)c1`, the concentration for half-maximal inhibition (IC50) in data set [3] came out at 1900 nM; with Trypanosoma cruzi, 3200 nM. Further, the selectivity ratio in data set [4] was 26; in data set [2], > 15.
For the compound `O=C(Cc1ccccc1)NCCc1csc(-c2ccccc2)n1`, in data set [1], the inhibition at 10 µM was < 50%.
For the compound `Cc1ccccc1-c1nc(CCNC(=O)N2CCCCC2)cs1`, it took 190 nM to reach half-maximal inhibition in data set [3] (IC50). Further, in data set [4], the selectivity ratio was 439.
The corresponding values for `C#Cc1cccc(C(=O)NCCc2csc(-c3ccccc3)n2)c1` are 760 nM and 27.
The corresponding values for `N#Cc1cccc(-c2nc(CCNC(=O)N3CCCCC3)cs2)c1` are 280 nM and 149.
`COc1cccc(-c2nc(CCNC(=O)N3CCCCC3)cs2)c1` came in with an IC50 in data set [3] of 670 nM. Besides, in data set [4], the selectivity ratio turned out to be 62.
`O=C(NCCc1csc(-c2ccccc2)n1)C1CC2C=CC1O2` (racemic): the half-inhibitory concentration (IC50) in data set [3] was found to be 5500 nM. For the same compound, the selectivity ratio in data set [4] came to 15.
Consider `O=C(CC1CC2CCC1C2)NCCc1csc(-c2ccccc2)n1` (racemic), for which the inhibition at 10 µM in data set [1] was < 50%.
Turning to `CC(C)NC(=O)NCCc1csc(-c2ccccc2)n1`, the IC50 in data set [3] is 900 nM; in the data set with Trypanosoma cruzi it was 1600 nM. For the same compound, the selectivity ratio was 93 in data set [4] and > 31 in data set [2].
Take `O=C(NCCc1csc(-c2ccccc2)n1)c1cccs1`: the IC50 in the data set with Trypanosoma cruzi stood at 400 nM.
In data set [3], `Cc1ccc(-c2nc(CCNC(=O)N3CCCCC3)cs2)cc1` displayed an IC50 of 3700 nM. Further, the selectivity ratio in data set [4] came out at 22.
Consider `C[Si](C)(C)C#Cc1cccc(C(=O)NCCc2csc(-c3ccccc3)n2)c1`, for which the IC50 in data set [3] turned out to be 3600 nM; in the data set with Trypanosoma cruzi, 2000 nM. Further, the selectivity ratio was 2.9 in data set [4] and > 12 in data set [2].
`O=C(NCCc1csc(-c2ccccc2)n1)N1CCOCC1` registered an IC50 in the data set on Trypanosoma cruzi of 3200 nM.
Turning to `COc1ccccc1C(=O)NCCc1csc(-c2ccccc2)n1`, the half-inhibitory concentration (IC50) in data set [3] is 10600 nM; in the data set on Trypanosoma cruzi, 10000 nM. In addition, the selectivity ratio is 2 in data set [4] and > 5 in data set [2].
`O=C(NCCc1csc(-c2ccccc2)n1)N1CCCCCC1` had a half-inhibitory concentration (IC50) with Trypanosoma cruzi of 120 nM.
As to `CCN(CC)C(=O)NCCc1csc(-c2ccccc2)n1`, the IC50 in data set [3] came to 260 nM; in the data set with Trypanosoma cruzi, 1000 nM. Moreover, the selectivity ratio is 320 in data set [4] and > 50 in data set [2].
Take `O=C(NCCc1csc(-c2ccccc2)n1)c1cccc(O)c1`: the inhibition at 10 µM in data set [1] is < 50%.
Turning to `CC(C)N(C(=O)NCCc1csc(-c2ccccc2)n1)C(C)C`, the half-maximal inhibitory concentration (IC50) was 9600 nM in data set [3] and 32000 nM in the data set on Trypanosoma cruzi. The selectivity ratio in data set [4] was 10; in data set [2], > 1.5.
Regarding `O=C(NCCc1csc(-c2ccccc2)n1)c1ccc(Cl)cc1`, in data set [1], the inhibition at 10 µM was < 50%.
In the data set on Trypanosoma cruzi, `O=S(=O)(NCCc1csc(-c2ccccc2)n1)c1ccccc1` displayed a half-maximal inhibitory concentration (IC50) of 20000 nM. In addition, the inhibition result in data set [1] was “inactive”.
With `O=C(NCCc1csc(-c2ccccn2)n1)c1ccccc1`, the half-inhibitory concentration (IC50) in the data set with Trypanosoma cruzi was 6300 nM.
On to `O=C(NCCc1csc(-c2ccccc2)n1)c1ccco1`, for which the midpoint of inhibition with Trypanosoma cruzi, the IC50, lay at 2000 nM.
Consider `O=C(NCCc1csc(-c2ccncc2)n1)C1CCCC1`, for which the values for the IC50 (in data set [3]; in the data set with Trypanosoma cruzi) were 9100 nM and 32000 nM, respectively. The values for the selectivity ratio in data set [4] and in data set [2] were 9 and > 1.5, respectively.
Consider `O=S(=O)(NCCc1csc(-c2ccccc2)n1)N1CCCC1`, for which the IC50 in the data set on Trypanosoma cruzi is 32000 nM. In data set [1], the inhibition result is “inactive”.
Take `O=C(NCCc1csc(-c2ccccc2)n1)c1cnccn1`: the half-inhibitory concentration (IC50) in data set [3] is 4100 nM; in the data set on Trypanosoma cruzi, 32000 nM. Also, the selectivity ratio in data set [4] is 20; in data set [2], > 1.5.
The matching figures for `O=C(NCCc1csc(-c2ccccc2)n1)c1ccon1`: 740 nM, 2500 nM, 113 and > 19.
The compound `O=C(NCCc1csc(-c2ccccc2)n1)c1ccncc1` yielded a half-inhibitory concentration (IC50) with Trypanosoma cruzi of 40000 nM.
Consider `O=C(NCCc1csc(-c2cccs2)n1)C1CCCC1`, for which the IC50 in data set [3] is 2400 nM; in the data set on Trypanosoma cruzi it was 10000 nM. In addition, the selectivity ratio in data set [4] is 35; in data set [2], > 5.
The matching figures for `O=C(NCCc1csc(-c2ccccc2)n1)c1ccccc1O`: 2300 nM, 7900 nM, 18 and > 3.
The matching figures for `O=C(NCCc1csc(-c2ccccc2)n1)OC1CCCC1`: 300 nM, 400 nM, 280 and > 125.
The matching figures for `CC(C)(C)C(=O)NCCc1csc(-c2ccccc2)n1`: 1700 nM, 6300 nM, 50 and > 7.9.
As for `O=C(NCCc1csc(-c2ccccc2)n1)c1cccc2ccccc12`, the inhibition at 10 µM in data set [1] was < 50%.
Take `N#Cc1ccccc1-c1nc(CCNC(=O)N2CCCCC2)cs1`: the concentration for half-maximal inhibition (IC50) in data set [3] was found to be 560 nM; with Trypanosoma cruzi, 790 nM. Also, the selectivity ratio is 148 in data set [4] and > 63 in data set [2].
`O=C(NCCc1csc(-c2cccnc2)n1)c1ccccc1`: 40000 nM corresponded to half-maximal inhibition with Trypanosoma cruzi (IC50).
`O=C(NCCc1csc(-c2ccccc2)n1)OCC1CC1`: the 50% inhibitory concentration (IC50) in data set [3] was 970 nM; with Trypanosoma cruzi, 3200 nM. In addition, the selectivity ratio in data set [4] is 86; in data set [2], > 15.
Regarding `O=C(NCCc1csc(-c2ccccc2)n1)c1cc(Br)co1`, the IC50 in data set [3] was determined as 2500 nM; in the data set on Trypanosoma cruzi it was 5000 nM. Also, the selectivity ratio in data set [4] was 12; in data set [2], > 10.
For `O=C(NCCc1csc(-c2ccccc2)n1)C1CCCCC1`, 320 nM corresponded to half-maximal inhibition in the data set with Trypanosoma cruzi (IC50).
Same read-out and setting: the value for `O=C(NCCc1csc(-c2ccccc2)n1)c1ccc[nH]1` was 6300 nM.
Regarding `N#Cc1ccccc1C(=O)NCCc1csc(-c2ccccc2)n1`, the inhibition at 10 µM in data set [1] was < 50%.
Consider `Cc1cccc(C(=O)NCCc2csc(-c3ccccc3)n2)c1`, for which the IC50 in data set [3] was found to be 3900 nM; in the data set on Trypanosoma cruzi it was 6300 nM. Besides, the selectivity ratio in data set [4] was 21; in data set [2], > 7.9.
Compound `O=C(NCCc1csc(-c2ccccc2)n1)c1cccnc1` displayed a half-inhibitory concentration (IC50) in the data set with Trypanosoma cruzi of 2500 nM.
Take `O=C(NCCc1csc(-c2cccc(Cl)c2)n1)N1CCCCC1`: the IC50 in data set [3] was found to be 160 nM. Moreover, in data set [4], the selectivity ratio was found to be 511.
`O=C(NCCc1csc(-c2ccccc2)n1)c1ccoc1` displayed a half-inhibitory concentration (IC50) in data set [3] of 350 nM. Also, in data set [4], the selectivity ratio worked out at 240.
Turning to `O=C(NCCc1csc(-c2ccccn2)n1)C1CCCC1`, inhibition in data set [3] was half-maximal at 4000 nM (IC50). The selectivity ratio in data set [4] worked out at 21.
The matching figures for `O=C(NCCc1csc(-c2ccccc2)n1)c1cscn1`: 1200 nM and 68.
On to `Cc1ccccc1C(=O)NCCc1csc(-c2ccccc2)n1`, for which the results for the IC50 (in data set [3]; with Trypanosoma cruzi) were 3300 nM and 3200 nM, respectively. For the same compound, the selectivity ratio was 2.5 in data set [4] and > 15 in data set [2].
The matching figures for `O=C(NCCc1csc(-c2cccnc2)n1)C1CCCC1`: 6600 nM, 20000 nM, 13 and > 2.5.
The matching figures for `CC(C)C(=O)NCCc1csc(-c2ccccc2)n1`: 5300 nM, 40000 nM, 16 and > 1.2.
In data set [3], `O=C(NCCc1csc(-c2ccc(Cl)cc2)n1)N1CCCCC1` registered an IC50 of 1500 nM. In addition, the selectivity ratio in data set [4] stood at 55.
The corresponding values for `O=C(NCCc1csc(-c2ccccc2)n1)n1cccc1` are 1100 nM and 38.
In data set [3], `Cc1ccc(C(=O)NCCc2csc(-c3ccccc3)n2)o1` displayed a concentration for half-maximal inhibition (IC50) of 1900 nM. Also, in data set [4], the selectivity ratio was 22.
The matching figures for `N#Cc1ccc(-c2nc(CCNC(=O)N3CCCCC3)cs2)cc1`: 330 nM and 125.
